Test results published in ChEMBL document CHEMBL1140708, “Synthesis and in vivo evaluation of halogenated N,N-dimethyl-2-(2'-amino-4'-hydroxymethylphenylthio)benzylamine derivatives as PET serotonin transporter ligands” (J Med Chem, 2008).

Experiments:
Caudate [1] = test: Drug uptake in cynomolgus monkey caudate after 55 mins; format: ADME, tissue-based, Macaca fascicularis, Caudate nucleus; conditions: in vivo
Summary of the method: (§1)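 Chase microPET scans in the same male cynomolgus monkey after i.v. 11C radiotracer (6.90–18.10 mCi). R,S-citalopram·HBr, 1.5 mg/kg, was given i.v. as a 30 s bolus at 45 min (ratios at 45 and 85 min) or 60 min (ratios at 55 and 115 min) post-tracer. Value is the region-to-cerebellum activity ratio before and after citalopram.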

Caudate [2] = test: Drug uptake in cynomolgus monkey caudate in presence of citalopram after 115 mins; format: ADME, tissue-based, Macaca fascicularis, Caudate nucleus; conditions: in vivo; summary of the method: as §1
Putamen [3] = test: Drug uptake in cynomolgus monkey putamen after 55 mins; format: ADME, tissue-based, Macaca fascicularis; conditions: in vivo; summary of the method: as §1
Putamen [4] = test: Drug uptake in cynomolgus monkey putamen in presence of citalopram after 115 mins; format: ADME, tissue-based, Macaca fascicularis; conditions: in vivo; summary of the method: as §1
Thalamus [5] = test: Drug uptake in cynomolgus monkey thalamus after 55 mins; format: ADME, tissue-based, Macaca fascicularis; conditions: in vivo; summary of the method: as §1
Thalamus [6] = test: Drug uptake in cynomolgus monkey thalamus in presence of citalopram after 115 mins; format: ADME, tissue-based, Macaca fascicularis; conditions: in vivo; summary of the method: as §1
Midbrain [7] = test: Drug uptake in cynomolgus monkey midbrain after 55 mins; format: ADME, tissue-based, Macaca fascicularis; conditions: in vivo; summary of the method: as §1
Midbrain [8] = test: Drug uptake in cynomolgus monkey midbrain in presence of citalopram after 115 mins; format: ADME, tissue-based, Macaca fascicularis; conditions: in vivo; summary of the method: as §1
Pons [9] = test: Drug uptake in cynomolgus monkey pons after 55 mins; format: ADME, tissue-based, Macaca fascicularis; conditions: in vivo; summary of the method: as §1
Pons [10] = test: Drug uptake in cynomolgus monkey pons in presence of citalopram after 115 mins; format: ADME, tissue-based, Macaca fascicularis; conditions: in vivo; summary of the method: as §1
Medulla [11] = test: Drug uptake in cynomolgus monkey medulla after 55 mins; format: ADME, tissue-based, Macaca fascicularis, Medulla of organ; conditions: in vivo; summary of the method: as §1
Medulla [12] = test: Drug uptake in cynomolgus monkey medulla in presence of citalopram after 115 mins; format: ADME, tissue-based, Macaca fascicularis, Medulla of organ; conditions: in vivo; summary of the method: as §1
Occipital cortex [13] = test: Drug uptake in cynomolgus monkey occipital cortex after 55 mins; format: ADME, tissue-based, Macaca fascicularis; conditions: in vivo; summary of the method: as §1
Occipital cortex [14] = test: Drug uptake in cynomolgus monkey occipital cortex in presence of citalopram after 115 mins; format: ADME, tissue-based, Macaca fascicularis; conditions: in vivo; summary of the method: as §1
Frontal cortex [15] = test: Drug uptake in cynomolgus monkey frontal cortex after 55 mins; format: ADME, tissue-based, Macaca fascicularis; conditions: in vivo; summary of the method: as §1
Frontal cortex [16] = test: Drug uptake in cynomolgus monkey frontal cortex in presence of citalopram after 115 mins; format: ADME, tissue-based, Macaca fascicularis; conditions: in vivo; summary of the method: as §1
[17] = Partition coefficient, log P at pH 7.4; format: physicochemical; conditions: octanol/water
Summary of the method: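 Each 11C-labelled radiotracer was partitioned between 1-octanol and 0.02 M phosphate buffer at pH 7.4.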

Caudate [18] = test: Drug uptake in cynomolgus monkey caudate after 85 mins; format: ADME, tissue-based, Macaca fascicularis, Caudate nucleus; conditions: in vivo
Summary of the method: (§2)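 Baseline microPET (Concorde P4) scans in one anesthetized adult male cynomolgus monkey (7.50–8.35 kg) after i.v. radiotracer. Attenuation correction used a 68Ge transmission scan; OSEM reconstruction, 3 mm resolution. Value is the region-of-interest to cerebellum activity ratio at 85 min post-injection.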

Midbrain [19] = test: Drug uptake in cynomolgus monkey midbrain after 85 mins; format: ADME, tissue-based, Macaca fascicularis; conditions: in vivo; summary of the method: as §2
Putamen [20] = test: Drug uptake in cynomolgus monkey putamen after 85 mins; format: ADME, tissue-based, Macaca fascicularis; conditions: in vivo; summary of the method: as §2
Thalamus [21] = test: Drug uptake in cynomolgus monkey thalamus after 85 mins; format: ADME, tissue-based, Macaca fascicularis; conditions: in vivo; summary of the method: as §2
Pons [22] = test: Drug uptake in cynomolgus monkey pons after 85 mins; format: ADME, tissue-based, Macaca fascicularis; conditions: in vivo; summary of the method: as §2
Medulla [23] = test: Drug uptake in cynomolgus monkey medulla after 85 mins; format: ADME, tissue-based, Macaca fascicularis, Medulla of organ; conditions: in vivo; summary of the method: as §2
Occipital cortex [24] = test: Drug uptake in cynomolgus monkey occipital cortex after 85 mins; format: ADME, tissue-based, Macaca fascicularis; conditions: in vivo; summary of the method: as §2
Frontal cortex [25] = test: Drug uptake in cynomolgus monkey frontal cortex after 85 mins; format: ADME, tissue-based, Macaca fascicularis; conditions: in vivo; summary of the method: as §2
[26] = target: Sodium-dependent serotonin transporter (Homo sapiens, UniProt P31645); test: Displacement of [3H]citalopram from human SERT expressed in HEK293 cells; format: cell-based
Sequence of Sodium-dependent serotonin transporter (P31645 whole entry): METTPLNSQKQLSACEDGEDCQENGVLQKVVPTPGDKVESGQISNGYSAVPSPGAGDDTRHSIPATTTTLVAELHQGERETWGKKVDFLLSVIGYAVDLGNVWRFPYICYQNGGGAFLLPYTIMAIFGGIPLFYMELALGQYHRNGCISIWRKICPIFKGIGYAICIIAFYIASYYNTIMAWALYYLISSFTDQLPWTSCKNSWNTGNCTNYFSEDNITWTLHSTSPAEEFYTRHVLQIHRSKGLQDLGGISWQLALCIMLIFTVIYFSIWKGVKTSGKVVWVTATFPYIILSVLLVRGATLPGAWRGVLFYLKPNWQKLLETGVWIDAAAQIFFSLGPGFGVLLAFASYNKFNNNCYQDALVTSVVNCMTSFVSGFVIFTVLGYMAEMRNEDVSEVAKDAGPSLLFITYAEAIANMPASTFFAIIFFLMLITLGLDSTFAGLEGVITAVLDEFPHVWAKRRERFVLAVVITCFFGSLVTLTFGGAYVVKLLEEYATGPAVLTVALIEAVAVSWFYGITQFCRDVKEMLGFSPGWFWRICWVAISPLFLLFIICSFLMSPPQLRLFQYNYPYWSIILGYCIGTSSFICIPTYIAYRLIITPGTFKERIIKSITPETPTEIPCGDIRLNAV
Summary of the method: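 Membranes (30–70 µg protein) from HEK-293 cells stably expressing hSERT, grown in DMEM/10% FBS/Geneticin. Incubated 2 h at room temperature with [3H]citalopram in 53 mM Tris, 126 mM NaCl, 5.3 mM KCl, pH 7.9. Competitor: 12 concentrations, 10^-13 to 10^-5 M, in triplicate. Rapid filtration on GF/B with cold buffer washes; Ki averaged from ≥2 separate assays.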

[27] = target: Sodium-dependent dopamine transporter (Homo sapiens, UniProt Q01959); test: Displacement of [125I]RTI-55 from human DAT expressed in MDCK cells; format: cell-based
Sequence of Sodium-dependent dopamine transporter (Q01959 whole entry): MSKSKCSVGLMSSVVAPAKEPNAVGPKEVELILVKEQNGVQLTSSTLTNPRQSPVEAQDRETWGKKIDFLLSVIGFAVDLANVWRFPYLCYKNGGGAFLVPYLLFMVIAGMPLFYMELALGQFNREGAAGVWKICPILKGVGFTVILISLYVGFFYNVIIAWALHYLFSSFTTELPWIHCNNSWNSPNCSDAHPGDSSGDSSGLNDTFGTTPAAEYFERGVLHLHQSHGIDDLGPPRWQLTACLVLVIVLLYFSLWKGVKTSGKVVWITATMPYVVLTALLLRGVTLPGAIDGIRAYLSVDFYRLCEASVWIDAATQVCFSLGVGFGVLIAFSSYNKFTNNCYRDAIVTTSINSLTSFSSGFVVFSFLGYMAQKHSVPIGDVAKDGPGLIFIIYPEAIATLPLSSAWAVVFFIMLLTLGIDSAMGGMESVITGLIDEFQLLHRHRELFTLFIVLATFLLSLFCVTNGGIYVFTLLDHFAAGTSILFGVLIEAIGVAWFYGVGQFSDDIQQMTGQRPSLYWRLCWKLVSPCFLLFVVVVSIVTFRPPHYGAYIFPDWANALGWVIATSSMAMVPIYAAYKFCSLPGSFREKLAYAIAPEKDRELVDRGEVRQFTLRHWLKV
Summary of the method: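 MDCK cells stably expressing hDAT, grown to confluency in DMEM with 10% FBS and Geneticin, harvested in PBS/0.53 mM EDTA. Membranes (30–70 µg protein) were incubated 1 h at room temperature with 2.0 nM [125I]RTI-55 in 42 mM sodium phosphate/320 mM sucrose, pH 7.4. Competitor: 12 concentrations, 10^-13 to 10^-5 M, in triplicate. Filtered through PEI-soaked GF/B filters; Ki averaged over ≥2 assays.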

[28] = target: Sodium-dependent noradrenaline transporter (Homo sapiens, UniProt P23975); test: Displacement of [3H]nisoxetine from human NET t expressed in HEK293 cells; format: cell-based
Sequence of Sodium-dependent noradrenaline transporter (P23975 whole entry): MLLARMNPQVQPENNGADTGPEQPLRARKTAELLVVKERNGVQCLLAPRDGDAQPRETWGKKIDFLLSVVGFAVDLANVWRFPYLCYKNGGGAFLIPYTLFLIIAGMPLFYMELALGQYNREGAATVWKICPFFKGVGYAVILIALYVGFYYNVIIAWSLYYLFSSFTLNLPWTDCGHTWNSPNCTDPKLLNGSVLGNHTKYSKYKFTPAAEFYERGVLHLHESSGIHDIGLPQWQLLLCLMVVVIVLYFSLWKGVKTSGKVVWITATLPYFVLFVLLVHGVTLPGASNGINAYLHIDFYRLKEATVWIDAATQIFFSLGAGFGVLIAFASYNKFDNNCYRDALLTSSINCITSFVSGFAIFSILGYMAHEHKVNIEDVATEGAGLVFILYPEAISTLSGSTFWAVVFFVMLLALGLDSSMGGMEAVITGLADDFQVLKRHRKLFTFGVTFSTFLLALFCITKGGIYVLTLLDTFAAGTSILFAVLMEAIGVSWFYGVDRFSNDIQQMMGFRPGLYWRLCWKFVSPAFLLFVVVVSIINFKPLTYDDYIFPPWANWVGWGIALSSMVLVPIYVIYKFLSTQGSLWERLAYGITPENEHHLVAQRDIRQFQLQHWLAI
Summary of the method: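 Membranes (30–70 µg protein) from HEK-293 cells stably expressing hNET. Equilibrium with [3H]nisoxetine for 4 h at 4 °C in 53 mM Tris, 320 mM NaCl, 5.3 mM KCl, pH 7.4 at 4 °C. Competitor: 12 concentrations, 10^-13 to 10^-5 M, in triplicate. Ended by vacuum filtration through PEI-presoaked GF/B filters; Ki averaged from at least two assays, each in duplicate.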

Homo sapiens [29] = organism: Homo sapiens; test: Selectivity for human DAT to human SERT
Summary of the method: (§3)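 Ratio of Ki at hDAT or hNET to Ki at hSERT. Ki values come from competition binding on transfected cell membranes: [125I]RTI-55 (MDCK-hDAT), [3H]nisoxetine (HEK-hNET) or [3H]citalopram (HEK-hSERT); 12 competitor concentrations from 10^-13 to 10^-5 M.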

Homo sapiens [30] = organism: Homo sapiens; test: Selectivity for human NET to human SERT; summary of the method: as §3
Caudate [31] = test: Drug uptake in cynomolgus monkey caudate in presence of citalopram after 85 mins; format: ADME, tissue-based, Macaca fascicularis, Caudate nucleus; conditions: in vivo; summary of the method: as §1
Putamen [32] = test: Drug uptake in cynomolgus monkey putamen after 45 mins; format: ADME, tissue-based, Macaca fascicularis; conditions: in vivo, 0.75 h; summary of the method: as §1
Putamen [33] = test: Drug uptake in cynomolgus monkey putamen in presence of citalopram after 85 mins; format: ADME, tissue-based, Macaca fascicularis; conditions: in vivo; summary of the method: as §1
Thalamus [34] = test: Drug uptake in cynomolgus monkey thalamus in presence of citalopram after 85 mins; format: ADME, tissue-based, Macaca fascicularis; conditions: in vivo; summary of the method: as §1
Midbrain [35] = test: Drug uptake in cynomolgus monkey midbrain after 45 mins; format: ADME, tissue-based, Macaca fascicularis; conditions: in vivo, 0.75 h; summary of the method: as §1
Midbrain [36] = test: Drug uptake in cynomolgus monkey midbrain in presence of citalopram after 85 mins; format: ADME, tissue-based, Macaca fascicularis; conditions: in vivo; summary of the method: as §1
Pons [37] = test: Drug uptake in cynomolgus monkey pons after 45 mins; format: ADME, tissue-based, Macaca fascicularis; conditions: in vivo, 0.75 h; summary of the method: as §1
Pons [38] = test: Drug uptake in cynomolgus monkey pons in presence of citalopram after 85 mins; format: ADME, tissue-based, Macaca fascicularis; conditions: in vivo; summary of the method: as §1
Medulla [39] = test: Drug uptake in cynomolgus monkey medulla after 45 mins; format: ADME, tissue-based, Macaca fascicularis, Medulla of organ; conditions: in vivo, 0.75 h; summary of the method: as §1
Medulla [40] = test: Drug uptake in cynomolgus monkey medulla in presence of citalopram after 85 mins; format: ADME, tissue-based, Macaca fascicularis, Medulla of organ; conditions: in vivo; summary of the method: as §1
Occipital cortex [41] = test: Drug uptake in cynomolgus monkey occipital cortex after 45 mins; format: ADME, tissue-based, Macaca fascicularis; conditions: in vivo, 0.75 h; summary of the method: as §1
Occipital cortex [42] = test: Drug uptake in cynomolgus monkey occipital cortex in presence of citalopram after 85 mins; format: ADME, tissue-based, Macaca fascicularis; conditions: in vivo; summary of the method: as §1
Frontal cortex [43] = test: Drug uptake in cynomolgus monkey frontal cortex after 45 mins; format: ADME, tissue-based, Macaca fascicularis; conditions: in vivo, 0.75 h; summary of the method: as §1
Frontal cortex [44] = test: Drug uptake in cynomolgus monkey frontal cortex in presence of citalopram after 85 mins; format: ADME, tissue-based, Macaca fascicularis; conditions: in vivo; summary of the method: as §1
Thalamus [45] = test: Drug uptake in cynomolgus monkey thalamus after 45 mins; format: ADME, tissue-based, Macaca fascicularis; conditions: in vivo, 0.75 h; summary of the method: as §1
Caudate [46] = test: Drug uptake in cynomolgus monkey caudate after 45 mins; format: ADME, tissue-based, Macaca fascicularis, Caudate nucleus; conditions: in vivo, 0.75 h; summary of the method: as §1

CN([11CH3])Cc1cc(I)ccc1Sc1ccc(CO)cc1N
Ratio (Caudate [1]): 1.8
Ratio (Caudate [2]): 1.3
Ratio (Putamen [3]): 1.9
Ratio (Putamen [4]): 1.4
Ratio (Thalamus [5]): 2
Ratio (Thalamus [6]): 1.63
Ratio (Midbrain [7]): 2.4
Ratio (Midbrain [8]): 1.7
Ratio (Pons [9]): 1.9
Ratio (Pons [10]): 1.5
Ratio (Medulla [11]): 2.5
Ratio (Medulla [12]): 1.6
Ratio (Occipital cortex [13]): 1.2
Ratio (Occipital cortex [14]): 1.1
Ratio (Frontal cortex [15]): 1
Ratio (Frontal cortex [16]): 1
logD [17]: 1.82
Ratio (Caudate [18]): 1.8
Ratio (Midbrain [19]): 3
Ratio (Putamen [20]): 2.3
Ratio (Thalamus [21]): 2.06
Ratio (Pons [22]): 1.65
Ratio (Medulla [23]): 2.4
Ratio (Occipital cortex [24]): 1.2
Ratio (Frontal cortex [25]): 1.09

CN(C)Cc1cc(I)ccc1Sc1ccc(CO)cc1N
Ki [26]: 0.31 nM
Ki [27]: > 2000 nM
Ki [28]: 467 nM
Ratio Ki (Homo sapiens [29]): > 1000
Ratio Ki (Homo sapiens [30]): > 1000

CN(C)Cc1cc(F)ccc1Sc1ccc(CO)cc1N
Ki [26]: 1.26 nM
Ki [27]: > 2000 nM
Ki [28]: 618 nM
Ratio Ki (Homo sapiens [29]): > 1000
Ratio Ki (Homo sapiens [30]): 490

CN([11CH3])Cc1cc(F)ccc1Sc1ccc(CO)cc1N
Ratio (Caudate [31]): 1.06
Ratio (Putamen [32]): 1.8
Ratio (Putamen [33]): 1.2
Ratio (Thalamus [34]): 1.3
Ratio (Midbrain [35]): 2.3
Ratio (Midbrain [36]): 1.2
Ratio (Pons [37]): 2
Ratio (Pons [38]): 1.4
Ratio (Medulla [39]): 2
Ratio (Medulla [40]): 1.1
Ratio (Occipital cortex [41]): 1.3
Ratio (Occipital cortex [42]): 1.04
Ratio (Frontal cortex [43]): 1.06
Ratio (Frontal cortex [44]): 1
logD [17]: 2.06
Ratio (Midbrain [19]): 3.4
Ratio (Thalamus [21]): 2.3
Ratio (Pons [22]): 2.8
Ratio (Medulla [23]): 2.1
Ratio (Frontal cortex [25]): 1.04
Ratio (Thalamus [45]): 1.9
Ratio (Caudate [46]): 1.6
